In ChEMBL document CHEMBL4616631, “Design, synthesis and evaluation of phthalide alkyl tertiary amine derivatives as promising acetylcholinesterase inhibitors with high potency and selectivity against Alzheimer's disease” (Bioorg Med Chem, 2020):
Activity calls are given as the source filed them. The calls are words filed in the database; no cut-off is given here.

How the values were obtained:
[1] = molecular target: Butyrylcholinesterase (BuChE) (Rattus norvegicus, UniProt Q9JKC1); assay: Inhibition of BuChE in rat serum at 50 uM using S-butylthiocholine iodide as substrate by Ellman's method relative to control; type: cell-free; conditions: probe S-butylthiocholine iodide
How it was run: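 Rat serum (25%) as BuChE source, S-butylthiocholine iodide 1 mM, DTNB 0.2%, in 0.1 mM phosphate buffer pH 7.4, 37 °C 15 min (modified Ellman); absorbance change at 405 nm. Three independent experiments, each in triplicate.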

[2] = Antioxidant activity assessed as trolox equivalent of AAPH-induced radical scavenging activity at 5 uM preincubated for 15 mins followed by AAPH addition measured every min for 90 mins by ORAC-FL assay; type: functional
How it was run: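 ORAC-FL in 75 mM phosphate buffer, pH 7.4. Sample at 5 µM was preincubated with fluorescein (150 nM final) for 15 min at 37 °C, then AAPH was added (12 mM final). Fluorescence (ex 485/em 535 nm) was read every minute for 90 min. […] Triplicate, at least three independent assays.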

[3] = molecular target: Amyloid-beta precursor protein (Homo sapiens) (UniProt P05067); assay: Inhibition of HFIP-pretreated self-induced amyloid beta (1 to 42) (unknown origin) aggregation at 25 uM measured after 24 hrs by ThT fluorescence assay relative to control
How it was run: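 Aβ1-42 was pretreated in HFIP for 24 h at room temperature, dried, and dissolved in DMSO to a 200 µM stock. Aβ (25 µM) was incubated with compound (25 µM) at 37 °C for 24 h. ThT was added at 5 µM in glycine-NaOH, pH 8.5. Fluorescence ex 446/em 490 nm, background-subtracted; inhibition = (1−IFi/IFc)×100. Triplicate.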

[4] = molecular target: Acetylcholinesterase (Electrophorus electricus) (UniProt O42275); assay: Inhibition of Electrophorus electricus AChE at 50 uM using […] as substrate incubated for 15 mins by Ellman's method relative to control
How it was run: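 Eel AChE (0.05 U/mL final) with acetylthiocholine iodide 1 mM and DTNB 0.2% in […] pH 8.0, 37 °C 15 min (modified Ellman); absorbance at 412 nm. Three independent experiments, each in triplicate.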

[5] = test system: Mus musculus; assay: (§1) Antialzheimer activity in scopolamine-induced Kunming mouse model of memory impairment assessed as increase in latency time at 5 mg/kg/day, ig for 7 days followed by training trial at 1 hr post dose on day 6 and subsequent scopolamine challenge at 30 mins post training trial and measured post last dose by step-down passive avoidance test; type: functional, organism-based
How it was run: (§2)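 Kunming mice, 18-22 g, male and female in half, 8 per group. Dosed i.g. once daily for 7 days, vehicle 0.5% CMC-Na. Day-6 training came 1 h after dosing: a 50 V, 5 s foot shock on stepping down from the platform, in a 5 min trial. Scopolamine 2.0 mg/kg i.p. followed 30 min later; control mice got none. Step-down latency and number of shocks were counted over 5 min in the test trial 24 h after training. Mean ± SEM.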

[6] = test system: Mus musculus; assay: as §1, with “decrease” for “increase”, “number of electric shock” for “latency time”; type: functional, organism-based; how it was run: as §2

Chain of Amyloid-beta precursor protein (Homo sapiens) (P05067 whole entry): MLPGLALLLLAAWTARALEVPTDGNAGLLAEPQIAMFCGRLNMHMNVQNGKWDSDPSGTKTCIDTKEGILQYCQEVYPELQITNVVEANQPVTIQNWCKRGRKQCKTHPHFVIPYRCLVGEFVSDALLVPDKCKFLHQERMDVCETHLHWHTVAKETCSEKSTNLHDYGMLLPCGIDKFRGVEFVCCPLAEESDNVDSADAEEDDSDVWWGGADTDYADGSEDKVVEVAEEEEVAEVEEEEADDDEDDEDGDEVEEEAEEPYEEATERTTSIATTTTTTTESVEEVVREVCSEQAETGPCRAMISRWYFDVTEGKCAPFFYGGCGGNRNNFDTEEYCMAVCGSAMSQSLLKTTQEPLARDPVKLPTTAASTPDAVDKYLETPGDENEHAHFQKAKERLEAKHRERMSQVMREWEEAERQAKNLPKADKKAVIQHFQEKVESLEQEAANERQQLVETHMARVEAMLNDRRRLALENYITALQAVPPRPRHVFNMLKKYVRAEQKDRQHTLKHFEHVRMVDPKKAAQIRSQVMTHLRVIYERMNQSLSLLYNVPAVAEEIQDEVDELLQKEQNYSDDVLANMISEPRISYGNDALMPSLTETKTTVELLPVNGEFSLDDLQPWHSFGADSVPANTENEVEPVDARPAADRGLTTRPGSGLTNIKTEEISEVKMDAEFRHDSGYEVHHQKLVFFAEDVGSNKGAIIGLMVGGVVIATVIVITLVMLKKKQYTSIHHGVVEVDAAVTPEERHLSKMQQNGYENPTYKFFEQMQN
Chain of Acetylcholinesterase (Electrophorus electricus) (O42275 24-633 limits assumed): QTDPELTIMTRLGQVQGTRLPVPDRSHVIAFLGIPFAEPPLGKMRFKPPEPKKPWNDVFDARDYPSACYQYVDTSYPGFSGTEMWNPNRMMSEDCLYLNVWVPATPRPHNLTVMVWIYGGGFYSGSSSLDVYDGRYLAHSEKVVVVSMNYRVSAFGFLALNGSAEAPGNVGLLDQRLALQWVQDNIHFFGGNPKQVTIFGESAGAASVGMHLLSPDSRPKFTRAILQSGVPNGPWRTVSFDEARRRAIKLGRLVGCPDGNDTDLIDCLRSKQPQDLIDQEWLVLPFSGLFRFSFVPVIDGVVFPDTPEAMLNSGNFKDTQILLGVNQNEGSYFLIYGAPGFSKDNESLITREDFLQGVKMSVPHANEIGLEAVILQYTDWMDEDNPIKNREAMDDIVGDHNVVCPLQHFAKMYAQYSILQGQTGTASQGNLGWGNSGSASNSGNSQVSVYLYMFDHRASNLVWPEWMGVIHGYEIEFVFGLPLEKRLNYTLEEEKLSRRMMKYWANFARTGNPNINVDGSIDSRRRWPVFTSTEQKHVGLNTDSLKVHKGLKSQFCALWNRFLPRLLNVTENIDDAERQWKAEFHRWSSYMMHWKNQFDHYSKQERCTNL
Chain of Butyrylcholinesterase (BuChE) (Q9JKC1 whole entry): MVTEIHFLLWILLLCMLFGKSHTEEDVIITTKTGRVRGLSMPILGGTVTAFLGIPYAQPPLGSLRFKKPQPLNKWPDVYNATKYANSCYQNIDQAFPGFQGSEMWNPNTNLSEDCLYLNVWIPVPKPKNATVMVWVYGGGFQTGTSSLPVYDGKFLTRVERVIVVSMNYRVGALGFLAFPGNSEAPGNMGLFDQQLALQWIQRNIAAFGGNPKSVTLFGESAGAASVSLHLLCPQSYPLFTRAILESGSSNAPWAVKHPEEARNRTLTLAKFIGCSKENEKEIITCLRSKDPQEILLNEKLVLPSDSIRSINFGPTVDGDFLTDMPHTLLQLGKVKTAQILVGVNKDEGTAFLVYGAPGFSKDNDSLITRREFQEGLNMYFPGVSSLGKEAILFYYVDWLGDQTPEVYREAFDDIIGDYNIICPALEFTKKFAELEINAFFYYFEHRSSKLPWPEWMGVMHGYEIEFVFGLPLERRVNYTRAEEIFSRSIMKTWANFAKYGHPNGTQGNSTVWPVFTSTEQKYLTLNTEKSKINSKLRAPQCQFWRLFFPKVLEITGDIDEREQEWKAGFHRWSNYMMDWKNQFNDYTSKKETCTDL

SMILES	inhibition at 50 µM [1]	Activity [2]	inhibition [3]	inhibition [4]	Activity [5]	Activity [6]
CCCCC1OC(=O)c2ccccc21 (racemic) [RAC-3-N-BUTYLPHTHALIDE]	2.67%	0.21 µMequiv/µM	< 5%	< 5%	–	–
COc1cc2c(cc1OC)C(=O)C(CC1CCN(Cc3ccccc3)CC1)C2 (stereo unspecified)	–	–	–	–	inactive	inactive
